{"source": "ChEMBL document CHEMBL1128434", "about": "“Gonadotropin-releasing hormone antagonists: novel members of the azaline B family” (1995)", "key": {"[1]": {"molecular_target": "T1, Gonadotropin-releasing hormone receptor (Rattus norvegicus) (UniProt P30969)", "T1 sequence (whole entry)": "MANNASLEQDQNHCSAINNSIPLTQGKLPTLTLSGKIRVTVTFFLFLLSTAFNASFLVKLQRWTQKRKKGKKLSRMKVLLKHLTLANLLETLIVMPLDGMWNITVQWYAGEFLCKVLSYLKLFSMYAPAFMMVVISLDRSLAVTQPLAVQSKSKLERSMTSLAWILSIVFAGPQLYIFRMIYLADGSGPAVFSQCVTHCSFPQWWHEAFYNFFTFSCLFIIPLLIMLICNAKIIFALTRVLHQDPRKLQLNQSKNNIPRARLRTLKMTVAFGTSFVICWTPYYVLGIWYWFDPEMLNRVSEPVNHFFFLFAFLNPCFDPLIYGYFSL", "assay": "Duration of action measured using castrated male rat assay to inhibit luteinizing hormone release.; fully active at 72 hr", "type": "functional"}, "[2]": {"molecular_target": "T1, Gonadotropin-releasing hormone receptor (Rattus norvegicus)", "assay": "In vitro potency to inhibit GnRH-mediated LH secretion by cultured pituitary cells relative to [Ac-delta-Pro1,DFpa2,DTrp36]GnRH.", "type": "functional, cell-based", "settings": "Pituitary gland cell", "summary_of_the_method": "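Dispersed rat pituitary cells in culture; antagonist inhibition of GnRH-stimulated LH secretion. Potency expressed relative to standard antagonist [Ac-Δ3Pro1,D4FPhe2,DTrp3,6]GnRH taken as 1.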"}, "Rattus norvegicus [3]": {"species": "Rattus norvegicus", "assay": "Effect in the anti ovulatory assay (AOA) in rats expressed as no. of rats ovulating/No of rats treated at 1.0 mg; 7/14", "type": "functional"}, "[4]": {"molecular_target": "T1, Gonadotropin-releasing hormone receptor (Rattus norvegicus)", "assay": "Effect in the anti ovulatory assay (AOA) in rats expressed as no. of rats ovulating/No of rats treated at 2.5 mg; 0/8", "type": "functional"}, "Rattus norvegicus [5]": {"species": "Rattus norvegicus", "assay": "Effect in the anti ovulatory assay (AOA) in rats expressed as no. of rats ovulating/No of rats treated at 1.0 mg; 1/10", "type": "functional"}, "Rattus norvegicus [6]": {"species": "Rattus norvegicus", "assay": "Effect in the anti ovulatory assay (AOA) in rats expressed as no. of rats ovulating/No of rats treated at 1.0 mg; 2/2", "type": "functional"}, "Rattus norvegicus [7]": {"species": "Rattus norvegicus", "assay": "Effect in the anti ovulatory assay (AOA) in rats expressed as no. of rats ovulating/No of rats treated at 2.5 mg; 4/8", "type": "functional"}, "Rattus norvegicus [8]": {"species": "Rattus norvegicus", "assay": "Effect in the anti ovulatory assay (AOA) in rats expressed as no. of rats ovulating/No of rats treated at 50 mg; 4/7", "type": "functional"}, "Rattus norvegicus [9]": {"species": "Rattus norvegicus", "assay": "Effect in the anti ovulatory assay (AOA) in rats expressed as no. of rats ovulating/No of rats treated at 25 mg; 0/3", "type": "functional"}, "Rattus norvegicus [10]": {"species": "Rattus norvegicus", "assay": "Effect in the anti ovulatory assay (AOA) in rats expressed as no. of rats ovulating/No of rats treated at 10 mg; 2/6", "type": "functional"}, "[11]": {"molecular_target": "T1, Gonadotropin-releasing hormone receptor (Rattus norvegicus)", "assay": "Duration of action, measured using castrated male rat assay to inhibit luteinizing hormone release.; fully active at 24 hr but not at 48 hr", "type": "functional"}, "Rattus norvegicus [12]": {"species": "Rattus norvegicus", "assay": "Effect in the anti ovulatory assay (AOA) in rats expressed as no. of rats ovulating/No of rats treated at 2.0 mg; 1/10", "type": "functional"}, "Rattus norvegicus [13]": {"species": "Rattus norvegicus", "assay": "Effect in the anti ovulatory assay (AOA) in rats expressed as no. of rats ovulating/No of rats treated at 1.0 mg; 9/18", "type": "functional"}, "Rattus norvegicus [14]": {"species": "Rattus norvegicus", "assay": "Effect in the anti ovulatory assay (AOA) in rats expressed as no. of rats ovulating/No of rats treated at 2.5 mg; 0/6", "type": "functional"}, "Rattus norvegicus [15]": {"species": "Rattus norvegicus", "assay": "Duration of action measured using castrated male rat assay to inhibit luteinizing hormone release.; fully active at 48 hr but not at 72 hr", "type": "functional"}, "Rattus norvegicus [16]": {"species": "Rattus norvegicus", "assay": "Effect in the anti ovulatory assay (AOA) in rats expressed as no. of rats ovulating/No of rats treated at 1.0 mg; 8/8", "type": "functional"}}}
{"smiles": "CC(=O)Nc1ccc(C[C@@H](NC(=O)[C@H](Cc2ccc(Nc3n[nH]c(N)n3)cc2)NC(=O)[C@H](CO)NC(=O)[C@@H](Cc2cccnc2)NC(=O)[C@@H](Cc2ccc(Cl)cc2)NC(=O)[C@@H](Cc2ccc3ccccc3c2)NC(C)=O)C(=O)N[C@@H](CC(C)C)C(=O)N[C@@H](CCCCNC(C)C)C(=O)N2CCC[C@H]2C(=O)N[C@H](C)N)cc1", "values": [{"measurement": "Duration of action", "setting": "[1]", "value": 72, "unit": "h"}, {"measurement": "Relative potency", "setting": "[2]", "value": 0.82}, {"measurement": "No. of rats ovulated", "setting": "Rattus norvegicus [3]", "value": 7}, {"measurement": "No. of rats ovulated", "setting": "[4]", "value": 0}]}
{"smiles": "CCC(=O)Nc1ccc(C[C@H](NC(=O)[C@H](CO)NC(=O)[C@@H](Cc2cccnc2)NC(=O)[C@@H](Cc2ccc(Cl)cc2)NC(=O)[C@@H](Cc2ccc3ccccc3c2)NC(C)=O)C(=O)N[C@H](Cc2ccc(NC(=O)CC)cc2)C(=O)N[C@@H](CC(C)C)C(=O)N[C@@H](CCCCNC(C)C)C(=O)N2CCC[C@H]2C(=O)N[C@H](C)N)cc1", "values": [{"measurement": "Duration of action", "setting": "[1]", "value": 72, "unit": "h"}, {"measurement": "No. of rats ovulated", "setting": "Rattus norvegicus [5]", "value": 4}, {"measurement": "No. of rats ovulated", "setting": "[4]", "value": 0}]}
{"smiles": "CC(=O)N[C@H](Cc1ccc2ccccc2c1)C(=O)N[C@H](Cc1ccc(Cl)cc1)C(=O)N[C@H](Cc1cccnc1)C(=O)N[C@@H](CO)C(=O)N[C@@H](Cc1ccc(NC(=O)C2CCC(=O)N2)cc1)C(=O)N[C@H](Cc1ccc(NC(=O)C2CCC(=O)N2)cc1)C(=O)N[C@@H](CC(C)C)C(=O)N[C@@H](CCCCNC(C)C)C(=O)N1CCC[C@H]1C(=O)N[C@H](C)N", "note": "(some centres not stated)", "values": [{"measurement": "No. of rats ovulated", "setting": "Rattus norvegicus [6]", "value": 2}, {"measurement": "No. of rats ovulated", "setting": "Rattus norvegicus [7]", "value": 4}]}
{"smiles": "CC(=O)N[C@H](Cc1ccc2ccccc2c1)C(=O)N[C@H](Cc1ccc(Cl)cc1)C(=O)N[C@H](Cc1cccnc1)C(=O)N[C@@H](CO)C(=O)N[C@@H](Cc1ccc(Nc2n[nH]c(N)n2)cc1)C(=O)N[C@H](Cc1ccc(Nc2n[nH]c(N)n2)cc1)C(=O)N[C@@H](CC(C)C)C(=O)N[C@@H](Cc1ccc(NC(C)C)cc1)C(=O)N1CCC[C@H]1C(=O)N[C@H](C)N", "values": [{"measurement": "No. of rats ovulated", "setting": "Rattus norvegicus [8]", "value": 4}]}
{"smiles": "CC(=O)Nc1ccc(C[C@H](NC(=O)[C@H](CO)NC(=O)[C@@H](Cc2cccnc2)NC(=O)[C@@H](Cc2ccc(Cl)cc2)NC(=O)[C@H](Cc2ccc3ccccc3c2)NC(C)=O)C(=O)N[C@H](Cc2ccc(NC(C)=O)cc2)C(=O)N[C@@H](CC(C)C)C(=O)N[C@@H](CCCCNC(C)C)C(=O)N2CCC[C@H]2C(=O)N[C@H](C)N)cc1", "values": [{"measurement": "No. of rats ovulated", "setting": "Rattus norvegicus [9]", "value": 0}, {"measurement": "No. of rats ovulated", "setting": "Rattus norvegicus [10]", "value": 2}]}
{"smiles": "CC(=O)N[C@H](Cc1ccc2ccccc2c1)C(=O)N[C@H](Cc1ccc(Cl)cc1)C(=O)N[C@H](Cc1cccnc1)C(=O)N[C@@H](CO)C(=O)N[C@@H](CCCCNc1n[nH]c(N)n1)C(=O)N[C@H](CCCCNc1n[nH]c(N)n1)C(=O)N[C@@H](CC(C)C)C(=O)N[C@@H](CCCCNC(C)C)C(=O)N1CCC[C@H]1C(=O)N[C@H](C)N", "values": [{"measurement": "Duration of action", "setting": "[11]", "value": 24, "unit": "h"}, {"measurement": "Relative potency", "setting": "[2]", "value": 0.23}, {"measurement": "No. of rats ovulated", "setting": "Rattus norvegicus [12]", "value": 1}]}
{"smiles": "CC(=O)N[C@H](Cc1ccc2ccccc2c1)C(=O)N[C@H](Cc1ccc(Cl)cc1)C(=O)N[C@H](Cc1cccnc1)C(=O)N[C@@H](CO)C(=O)N[C@@H](Cc1ccc(NC(=O)CCNc2n[nH]c(N)n2)cc1)C(=O)N[C@H](Cc1ccc(NC(=O)CCNc2n[nH]c(N)n2)cc1)C(=O)N[C@@H](CC(C)C)C(=O)N[C@@H](CCCCNC(C)C)C(=O)N1CCC[C@H]1C(=O)N[C@H](C)N", "values": [{"measurement": "Duration of action", "setting": "[1]", "value": 72, "unit": "h"}, {"measurement": "Relative potency", "setting": "[2]", "value": 0.52}, {"measurement": "No. of rats ovulated", "setting": "Rattus norvegicus [13]", "value": 9}, {"measurement": "No. of rats ovulated", "setting": "Rattus norvegicus [14]", "value": 0}]}
{"smiles": "CC(=O)Nc1ccc(C[C@H](NC(=O)[C@H](CO)NC(=O)[C@@H](Cc2cccnc2)NC(=O)[C@@H](Cc2ccc(Cl)cc2)NC(=O)[C@@H](Cc2ccc3ccccc3c2)NC(C)=O)C(=O)N[C@H](Cc2ccc(NC(C)=O)cc2)C(=O)N[C@@H](CC(C)C)C(=O)N[C@@H](CCCCNC(C)C)C(=O)N2CCC[C@H]2C(=O)N[C@@H](C)N)cc1", "values": [{"measurement": "Duration of action", "setting": "Rattus norvegicus [15]", "value": 48, "unit": "h"}, {"measurement": "No. of rats ovulated", "setting": "Rattus norvegicus [16]", "value": 8}, {"measurement": "No. of rats ovulated", "setting": "[4]", "value": 0}]}
